Most compounds without a hit are left out; they make up all but 2.3% or so of the library.
OXTR ag = activates the human oxytocin receptor. P30559. CHO-OTR cells, Fluo-8 calcium fluorescence; normalized: DMSO 0%, oxytocin 100%. activation, % at 3 µM. 320,000 tested, 0.32% active. AID 2435;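 active = activation above the mean of all tested compounds plus 3 SD, cutoff set per screening run, cut at about 20% in these data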;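 also: peak over basal fluorescence ratio from a 100 s FLIPR kinetic read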
Target sequence (P30559 whole entry, looked up): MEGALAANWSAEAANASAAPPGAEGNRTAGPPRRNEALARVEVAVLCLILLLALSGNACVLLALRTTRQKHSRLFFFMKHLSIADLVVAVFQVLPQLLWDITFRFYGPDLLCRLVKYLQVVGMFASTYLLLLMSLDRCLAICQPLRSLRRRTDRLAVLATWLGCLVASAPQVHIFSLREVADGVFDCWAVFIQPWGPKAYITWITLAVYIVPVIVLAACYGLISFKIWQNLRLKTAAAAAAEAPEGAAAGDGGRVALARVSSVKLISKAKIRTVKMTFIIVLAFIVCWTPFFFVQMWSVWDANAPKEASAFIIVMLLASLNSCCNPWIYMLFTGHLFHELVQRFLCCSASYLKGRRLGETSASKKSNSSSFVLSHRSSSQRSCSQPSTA
TAAR1 antagonist = antagonists of human TAAR1; Q96RJ0; CHO RD-HGA16 TAAR1, Fluo-8 calcium fluorescence, antagonist; inhibition, % at 3 µM; 360,000 tested, 1.5% active; AID 624466;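 active = inhibition above a per-plate cutoff, the mean inhibition of test compounds on that plate plus 3 SD, cut at about 49% in these data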;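 also: 0% = DMSO plus EC80 beta-PEA response and 100% = DMSO alone without agonist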
Target sequence (Q96RJ0 whole entry, looked up): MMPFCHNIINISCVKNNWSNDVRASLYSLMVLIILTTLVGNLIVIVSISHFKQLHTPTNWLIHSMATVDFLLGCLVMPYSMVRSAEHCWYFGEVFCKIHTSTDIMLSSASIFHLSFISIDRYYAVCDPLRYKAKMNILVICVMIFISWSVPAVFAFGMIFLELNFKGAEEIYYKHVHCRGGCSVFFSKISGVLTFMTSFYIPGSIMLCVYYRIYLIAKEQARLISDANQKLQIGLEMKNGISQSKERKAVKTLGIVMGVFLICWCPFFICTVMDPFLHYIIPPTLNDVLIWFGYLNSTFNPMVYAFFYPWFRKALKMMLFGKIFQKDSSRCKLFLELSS
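Test system – hTAAR1-expressing CHO RD-HGA16 cells, Gα16-coupled · Also added – β-PEA at EC80 concentration, post-compound challenge · Compound – 3 µM, single point · Incubation – dye loading 75 min at 37 °C, then 30 min room temperature · Measured by – Fluo-8 intracellular calcium dye fluorescence, real-time kinetic reads · Benchmarks – vehicle and agonist controls · Replicates – singlicate, one well per test compound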
TAAR1 agonist = human TAAR1 agonism; Q96RJ0; CHO RD-HGA16 TAAR1, Fluo-8 calcium fluorescence; vehicle wells 0%, saturating PEA agonist 100%; AID 624467; 360,000 tested, 0.99% active; activation, % at 3 µM;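 active = activation above the mean activation of all test compounds in the run plus 3 SD, cut at about 38% in these data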
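Test system: RD-HGA16 (CHO) cells co-expressing Gα16 and hTAAR1 / Benchmarks: DMSO vehicle as 0%, PEA at EC100 as 100% / Repeats: no replicates (n 1) / Measure: % activation from peak over basal fluorescence ratio, DMSO-to-PEA scaled / Timing: 17-24 h plating, Fluo-8 75 min 37 °C, 30 min RT / Technique: kinetic Fluo-8 calcium fluorescence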
V1aR counter = V1a receptor agonism, counter-screen for OXTR agonists; CHO-V1R cells, Fluo-8 calcium fluorescence, agonist mode; 0% DMSO, 100% 3 nM vasopressin; activation, % at 3 µM; 320,000 tested, 0.25% active; AID 2797;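 active = activation above the mean activation of all tested compounds plus 3 SD, per screening run, cut at about 20% in these data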;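 also: signal is peak over basal fluorescence ratio across a 100 second FLIPR read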
OXTR potentiator = potentiates the human oxytocin receptor response; P30559; CHO-OTR cells, Fluo-8 calcium fluorescence, potentiator mode; 0% = oxytocin EC15, 100% = EC100; activation, % at 3 µM; 320,000 tested, 0.061% active;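 active = activation above that plate's cutoff, the mean activation of tested compounds plus 3 SD, cut at about 6.6% in these data, passing the limit was not always enough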;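 also: 100% uses oxytocin at 75 nM as the full agonist control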
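Material: human OTR in CHO cells. Compound: 3.0 µM, one dose. Timing: compound 6 min at room temperature before oxytocin, 100 s read. Evaluation: % activation of max/min ratio relative to oxytocin controls. Replication: single well per compound, singlicate. Signal: Fluo-8 calcium dye fluorescence.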
nonsel antag count = nonselective antagonist in TAAR1 antagonist counter-screen. shares compounds with TAAR1 antagonist. counterscreen cell line, calcium fluorescence, antagonist mode. inhibition, % at 3 µM. 2,400 tested, 77% active; in the data active = inhibition above about 22%;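 also: CHO-Ga16 host cells stimulated with ATP at an EC80 level; 0% = agonist EC80 plus vehicle and 100% = vehicle without agonist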
TAAR1 antag conf = human TAAR1 antagonism, confirmed; shares compounds with TAAR1 antagonist; TAAR1-expressing cells, fluorescence antagonist read-out; inhibition, % at 3 µM; 2,400 tested, 40% active; AID 651785; in the data active = inhibition above about 49%;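 also: CHO-Ga16 host cells challenged with agonist PEA near its EC80; 0% = agonist at EC80 plus vehicle and 100% = vehicle with no agonist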
Ga16 nonsel ag = nonselective Ga16 agonist in TAAR1 antagonist counter-screen; shares compounds with TAAR1 antagonist; Ga16-expressing cells, calcium fluorescence, agonist counterscreen; activation, % at 3 µM; 2,400 tested, 18% active; in the data active = activation above about 12%;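 also: 0% = vehicle wells and 100% = saturating stimulus response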
TAAR1 ag counter = counter-screen for human TAAR1 antagonists: TAAR1 agonists | AID 651955 | shares compounds with TAAR1 antagonist | hTAAR1 cell line, fluorescence activation, agonist mode | 2,400 tested, 2% active | activation, % at 3 µM; in the data active = activation above about 37%;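 also: CHO cells stably expressing TAAR1 with calcium dye readout; 0% = DMSO vehicle and 100% = full agonist response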
Numbers without * were called inactive; / = not tested or not shown.

SMILES	OXTR ag	TAAR1 antagonist	TAAR1 agonist	V1aR counter	OXTR potentiator	nonsel antag count	TAAR1 antag conf	Ga16 nonsel ag	TAAR1 ag counter
Fc1cccc(NC(=S)NNc2c3ccccc3nc3ccccc23)c1	/	53*	0	/	/	40*	48	3	1
C=CC[C@@H](CC(=O)N(CCO)Cc1ccccc1)C(=O)N[C@H](COC(=O)[C@@H](CC=C)Cc1ccc(F)cc1)c1ccccc1	2	61*	14	2	-9	17	25	14*	12
Oc1ccc(-c2nc3ccccn3c2NCc2ccc3c(c2)OCO3)cc1	2	55*	17	4	-14	30*	53*	11	10
Cc1cccc(/C=N/NC(=O)c2ccccc2OCc2cccc(Br)c2)n1	2	64*	9	5	-11	22*	45	7	15
COc1ccccc1-c1ocnc1C(=O)N1CCN(C(=O)C(c2ccccc2)c2ccccc2)CC1	-1	-11	2	4	-11	/	/	/	/
Cc1ccc(C)c(NC(=O)/C(C#N)=C/c2cn(CC(=O)NCc3ccco3)c3ccccc23)c1	1	103*	2	-1	-8	6	12	7	6
COc1ccc(N2CCN(C(=O)c3ccc(C)c(NC(=O)C4=C(C)OCCS4)c3)CC2)cc1	3	-2	3	5	-4	/	/	/	/
Fc1ccc(C2=CC(c3ccco3)n3ncnc3N2)cc1 (centres undefined)	2	/	/	5	4	/	/	/	/
O=C(c1cc(-c2cccnc2)nc2ccccc12)N1CCN(S(=O)(=O)c2cccs2)CC1	-1	51*	17	2	-6	22*	34	6	5
O=C(Nc1cccnc1)c1cc(-c2cccc(Br)c2)nc2ccccc12	1	65*	2	2	-10	27*	47	5	5
CCOc1ccc(/C=C/C(O)=C2/C(=O)NC3(C)CC2c2ccccc2O3)cc1OC (centres undefined)	-2	60*	12	0	-16	27*	49*	10	23
COc1ccc(CNC(=O)OC23CN(C(=O)OC(C)C)N(C(=O)OC(C)C)CC2(O)CN(S(=O)(=O)c2ccc(C)cc2)C3)cc1OC (centres undefined)	/	28	7	/	/	/	/	/	/
O=C(/C=C/c1cc([N+](=O)[O-])ccc1OC(F)F)Nc1cccc(OC(F)F)c1	0	75*	5	0	-10	34*	65*	7	4
COC(=O)CNC(=O)C1CCC(CNS(=O)(=O)c2cccc3nsnc23)CC1 (centres undefined)	0	-13	6	1	-4	/	/	/	/
Cc1ccccc1CN(C)CC(=O)Nc1cccc(S(=O)(=O)N(C)c2ccccc2)c1	-1	-2	-2	0	-8	/	/	/	/
CCC(CC)c1nnc(NC(=O)Cc2c[nH]c3ccccc23)s1	/	-13	33	/	/	/	/	/	/
Cc1cc(C)c(C#N)c(N2CCN(CCOc3ccc(Cl)cc3)CC2)n1	-1	57*	9	0	-8	34*	31	6	3
CCc1ccccc1N=C1SCC(=O)N1C	-2	0	16	-1	-2	/	/	/	/
O=C(NCCc1ccccc1)c1cccc(NC(=O)C2CC2)c1	/	10	0	/	/	/	/	/	/
O=[N+]([O-])c1ccc(-c2nn(-c3ccccc3)cc2/C=N/n2c(-c3ccncc3)n[nH]c2=S)cc1	1	-24	1	0	-6	/	/	/	/
NC(=S)N/N=C/c1c(O)c(Br)cc2oc3c(c12)CCCC3	2	-4	2	0	-3	/	/	/	/
O=C1CN(C(=O)CSc2nc3cc(Cl)ccc3c(=O)n2Cc2ccccc2)c2ccccc2N1	0	25	4	1	-14	/	/	/	/
CCOc1c2ccc(C(=O)NCCCCc3ccccc3)cc2nn1C	1	2	8	1	-5	/	/	/	/
O=C(NC(=S)Nn1cnnc1)c1ccccc1Br	0	-4	1	1	-3	/	/	/	/
S=C(NC1CCCCC1)N(CCc1nc2ccccc2[nH]1)C1CCCC1	-2	54*	10	0	-13	28*	37	6	1
SMILES	OXTR ag	TAAR1 antagonist	TAAR1 agonist	V1aR counter	OXTR potentiator	nonsel antag count	TAAR1 antag conf	Ga16 nonsel ag	TAAR1 ag counter
Oc1[nH]c2ccccc2c1N=Nc1nc(Nc2ccccc2)nc(N2CCOCC2)n1	-1	53*	11	-1	-5	29*	45	6	9
Cc1cc(OCC(=O)Nc2ccc(N3CCCC3)cc2)cc(C)c1Cl	0	-7	-1	0	-6	/	/	/	/
CC(=O)N1CCN(c2ccc(NC(=O)c3ccc(C(C)(C)C)cc3)cc2)CC1	5	62*	27	4	-11	29*	46	9	10
Cc1c(C(=O)NCc2c(F)cc(F)cc2F)oc2ccc(S(=O)(=O)N3CCOCC3)cc12	3	68*	19	3	-10	24*	47	11	17
COc1ccc(C(=O)Nc2nc(CC(=O)NCCc3ccccc3OC)cs2)cc1	-2	57*	11	0	-10	27*	44	7	5
Cc1ccc2nc(-c3cccc(-c4cccc(Cl)c4)c3)c(NCc3ccccc3)n2c1	-2	73*	10	0	-11	32*	33	2	3
O=C(CCC(=O)N(CC(=O)NC1CCCC1)Cc1ccccc1)Nc1nccs1	0	0	10	0	-1	/	/	/	/
C[C@@H]1CN([C@H](C)CO)S(=O)(=O)c2ccc(C#Cc3ccccc3F)cc2O[C@H]1CN(C)C(=O)c1ccc2c(c1)OCO2	/	73*	34	/	/	34*	59*	12*	17
COc1ccc(S(N)(=O)=O)cc1C(=O)OCC(=O)Nc1sccc1C#N	1	-11	2	0	-3	/	/	/	/
O=c1c2ccccc2nc(COc2ccccc2)n1/N=C/c1ccc(O)cc1O	0	79*	12	2	-15	32*	61*	8	8
Cn1c(N)c(C(=O)COC(=O)c2ccc(F)cc2Cl)c(=O)n(C)c1=O	4	7	28	7	-4	/	/	/	/

Screening results from PubChem BioAssay.
